{
  "source": "ChEMBL document CHEMBL1137658",
  "about": "“Effect of caspofungin on metabolite profiles of Aspergillus species determined by nuclear magnetic resonance spectroscopy” (2007)",
  "key": {"[1]": {"system": "Aspergillus flavus", "assay": "Inhibition of metabolite production in isolate Aspergillus flavus 05-314-1100 assessed as lowest drug concentration required to inhibit 50% fumarate, malate production after 48 hrs in presence of 2 % glucose by NMR spectroscopy", "assay_type": "functional, isolate  05-314-1100", "method_in_brief": "(§1)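 Cultures grown in RPMI 1640-2% glucose-MOPS with drug series, 48 h. Culture media analysed by 600-MHz ¹H NMR. MEP taken from stack plots and peak integrals of resolved resonances, as lowest drug concentration suppressing nutrient use or metabolite production by ≥50%. Alternative MEP: lowest concentration raising fumarate >50%.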"}, "[2]": {"system": "Aspergillus terreus", "assay": "Antifungal activity against Aspergillus terreus isolate 04-188-2548 after 48 hrs by broth microdilution method", "assay_type": "functional", "details": "isolate 04-188-2548, 48 h"}, "[3]": {"system": "Aspergillus flavus", "assay": "Antifungal activity against Aspergillus flavus ATCC 204304 after 48 hrs by broth microdilution method", "assay_type": "functional", "details": "ATCC 204304, 48 h", "method_in_brief": "(§2)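 Modified CLSI M38-A broth microdilution in RPMI 1640 with l-glutamine, 2% glucose (not 0.2%), MOPS pH 7. Serial drug dilutions 0.03125 to 16 μg/ml in microtiter plates stored at −70°C up to 3 weeks. Run in duplicate. MIC = lowest concentration completely inhibiting visible growth.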"}, "[4]": {"system": "Aspergillus niger", "assay": "Antifungal activity against Aspergillus niger isolate 05-112-3701 after 48 hrs by broth microdilution method", "assay_type": "functional", "details": "isolate 05-112-3701, 48 h", "method_in_brief": "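CLSI M38-A broth microdilution, modified to use RPMI 1640 with 2% glucose (instead of 0.2%), 0.3 g/liter l-glutamine and 0.165 M MOPS at pH 7. Drug twofold dilutions 0.03125–16 μg/ml. Run in duplicate. MIC is the lowest concentration with no visible growth. For the lipopeptide, MEC is read at 48 h as the lowest concentration giving aberrant hyphae under an inverted microscope.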"}, "[5]": {"system": "Aspergillus fumigatus", "assay": "Inhibition of metabolite production in Aspergillus fumigatus ATCC 204305 assessed as lowest drug concentration required to inhibit 50% glycine betain, fumarate, malate production after 48 hrs in presence of 2 % glucose by NMR spectroscopy", "assay_type": "functional", "method_in_brief": "as §1"}, "[6]": {"system": "Aspergillus niger", "assay": "Inhibition of metabolite production in Aspergillus niger isolate 05-112-3701 assessed as lowest drug concentration required to inhibit 50% citrate production after 48 hrs in presence of 2 % glucose by NMR spectroscopy", "assay_type": "functional", "method_in_brief": "as §1"}, "[7]": {"system": "Aspergillus fumigatus", "assay": "microbe, parasite or virus in culture", "details": "ATCC 204305, 48 h"}, "[8]": {"system": "Aspergillus fumigatus", "assay": "Inhibition of metabolite production in Aspergillus fumigatus ATCC 204305 assessed as lowest drug concentration required to inhibit 50% fungal metabolite production after 72 hrs in presence of 2 % glucose by NMR spectroscopy", "assay_type": "functional", "method_in_brief": "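Caspofungin dilutions with A. fumigatus ATCC 204305 in RPMI 1640-2% glucose-MOPS, incubated 72 h. ¹H NMR of medium. MEP = lowest concentration giving ≥50% fall in malate, glycine betaine or fumarate peak areas.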"}, "[9]": {"system": "Aspergillus terreus", "assay": "Inhibition of metabolite production in Aspergillus terreus isolate 04-188-2548 assessed as lowest drug concentration required to inhibit 50% ethanol, fumarate, malate production after 48 hrs in presence of 2 % glucose by NMR spectroscopy", "assay_type": "functional", "method_in_brief": "as §1"}, "[10]": {"system": "Aspergillus terreus", "assay": "Antifungal activity against Aspergillus terreus isolate 06-059-2428 after 48 hrs by broth microdilution method", "assay_type": "functional", "details": "isolate 06-059-2428, 48 h", "method_in_brief": "as §2"}, "[11]": {"system": "Aspergillus nidulans", "assay": "Antifungal activity against Aspergillus nidulans isolate 05-326-1785 after 72 hrs by broth microdilution method", "assay_type": "functional", "details": "isolate 05-326-1785, 72 h", "method_in_brief": "as §2"}, "[12]": {"system": "Aspergillus nidulans", "assay": "Inhibition of metabolite production in Aspergillus nidulans isolate 00-202661 assessed as lowest drug concentration required to inhibit 50% fumarate production after 72 hrs in presence of 2 % glucose by NMR spectroscopy", "assay_type": "functional", "method_in_brief": "(§3)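 A. nidulans grows slowly, so spectra were recorded after 72 h incubation in RPMI 1640-2% glucose-MOPS with drug dilutions. 600-MHz ¹H NMR of culture medium. Fumarate peak integrals plotted against drug concentration. MEP = lowest concentration with ≥50% fall in fumarate.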"}, "[13]": {"system": "Aspergillus terreus", "assay": "Inhibition of metabolite production in Aspergillus terreus isolate 06-059-2428 assessed as lowest drug concentration required to inhibit 50% ethanol production after 48 hrs in presence of 2 % glucose by NMR spectroscopy", "assay_type": "functional", "method_in_brief": "as §1"}, "[14]": {"system": "Aspergillus fumigatus", "assay": "microbe, parasite or virus in culture", "details": "isolate 06-067-1639, 48 h"}, "[15]": {"system": "Aspergillus fumigatus", "assay": "microbe, parasite or virus in culture", "details": "ATCC 204305, 72 h"}, "[16]": {"system": "Aspergillus niger", "assay": "Inhibition of metabolite production in Aspergillus niger isolate 05-290-2479 assessed as lowest drug concentration required to inhibit 50% citrate production after 48 hrs in presence of 2 % glucose by NMR spectroscopy", "assay_type": "functional", "method_in_brief": "as §1"}, "[17]": {"system": "Aspergillus niger", "assay": "Antifungal activity against Aspergillus niger isolate 05-290-2479 after 48 hrs by broth microdilution method", "assay_type": "functional", "details": "isolate 05-290-2479, 48 h", "method_in_brief": "as §2"}, "[18]": {"system": "Aspergillus flavus", "assay": "Antifungal activity against Aspergillus flavus isolate 05-314-1100 after 48 hrs by broth microdilution method", "assay_type": "functional", "details": "isolate 05-314-1100, 48 h"}, "[19]": {"system": "Aspergillus fumigatus", "assay": "Inhibition of metabolite production in Aspergillus fumigatus isolate 06-067-1639 assessed as lowest drug concentration required to inhibit 50% glycine betaine, fumarate, malate production after 48 hrs in presence of 2 % glucose by NMR spectroscopy", "assay_type": "functional", "method_in_brief": "as §1"}, "[20]": {"system": "Aspergillus nidulans", "assay": "Inhibition of metabolite production in Aspergillus nidulans isolate 05-326-1785 assessed as lowest drug concentration required to inhibit 50% fumarate production after 72 hrs in presence of 2 % glucose by NMR spectroscopy", "assay_type": "functional", "method_in_brief": "as §3"}, "[21]": {"system": "Aspergillus nidulans", "assay": "Antifungal activity against Aspergillus nidulans isolate 00-202661 after 72 hrs by broth microdilution method", "assay_type": "functional", "details": "isolate 00-202661, 72 h", "method_in_brief": "as §2"}, "[22]": {"system": "Aspergillus flavus", "assay": "Increase in metabolite production in Aspergillus flavus isolate 05-314-1100 assessed as lowest drug concentration required to increase >50% fumarate production after 48 hrs in presence of 2 % glucose by NMR spectroscopy", "assay_type": "functional", "method_in_brief": "as §1"}, "[23]": {"system": "Aspergillus flavus", "assay": "Inhibition of metabolite production in Aspergillus flavus ATCC 204304 assessed as lowest drug concentration required to inhibit 50% fumarate, malate production after 48 hrs in presence of 2 % glucose by NMR spectroscopy", "assay_type": "functional", "method_in_brief": "as §1"}},
  "data": [
    {"smiles": "C[C@@H]1[C@H](O)[C@@H](C)/C=C/C=C/C=C/C=C/C=C/C=C/C=C/[C@H](O[C@@H]2O[C@H](C)[C@@H](O)[C@H](N)[C@@H]2O)C[C@@H]2O[C@](O)(C[C@@H](O)C[C@@H](O)[C@H](O)CC[C@@H](O)C[C@@H](O)CC(=O)O[C@H]1C)C[C@H](O)[C@H]2C(=O)O", "note": "[AMPHOTERICIN B]", "values": [
      {"measurement": "Activity", "setting": "[1]", "value": 2, "unit": "µg/mL"},
      {"measurement": "MIC", "setting": "[2]", "value": 2, "unit": "µg/mL"},
      {"measurement": "MIC", "setting": "[3]", "value": 8, "unit": "µg/mL"},
      {"measurement": "MIC", "setting": "[4]", "value": 0.5, "unit": "µg/mL"},
      {"measurement": "Activity", "setting": "[5]", "value": 0.25, "unit": "µg/mL"},
      {"measurement": "Activity", "setting": "[6]", "value": 0.25, "unit": "µg/mL"},
      {"measurement": "MIC", "setting": "[7]", "value": 1, "unit": "µg/mL"},
      {"measurement": "Activity", "setting": "[8]", "value": 1, "unit": "µg/mL"},
      {"measurement": "Activity", "setting": "[9]", "value": 2, "unit": "µg/mL"},
      {"measurement": "MIC", "setting": "[10]", "value": 1, "unit": "µg/mL"},
      {"measurement": "MIC", "setting": "[11]", "value": 0.5, "unit": "µg/mL"},
      {"measurement": "Activity", "setting": "[12]", "value": 0.25, "unit": "µg/mL"},
      {"measurement": "Activity", "setting": "[13]", "value": 0.06, "unit": "µg/mL"},
      {"measurement": "MIC", "setting": "[14]", "value": 1, "unit": "µg/mL"},
      {"measurement": "MIC", "setting": "[15]", "value": 1, "unit": "µg/mL"},
      {"measurement": "Activity", "setting": "[16]", "value": 0.125, "unit": "µg/mL"},
      {"measurement": "MIC", "setting": "[17]", "value": 0.25, "unit": "µg/mL"},
      {"measurement": "MIC", "setting": "[18]", "value": 4, "unit": "µg/mL"},
      {"measurement": "Activity", "setting": "[19]", "value": 0.5, "unit": "µg/mL"},
      {"measurement": "Activity", "setting": "[20]", "value": 0.5, "unit": "µg/mL"},
      {"measurement": "MIC", "setting": "[21]", "value": 1, "unit": "µg/mL"},
      {"measurement": "Activity", "setting": "[22]", "value": 0.06, "unit": "µg/mL"},
      {"measurement": "Activity", "setting": "[23]", "value": 2, "unit": "µg/mL"}
    ]}
  ]
}
